Screens (PubChem BioAssay)
KCNK9 block – inhibitors of human KCNK9 two-pore domain potassium channel; HEK293 KCNK9, FluxOR thallium flux fluorescence; hits give low values; AID 488922; B-score at 10 µM; hit rate 1.2% among 310,000; Q9NPC2;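 active means ratio B-score over 3 SD below the library mean, with starting fluorescence within 5 SD of its mean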;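 further: negative B-score means less thallium flux so channel inhibition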
Target sequence (Q9NPC2 whole entry, looked up, the tested form may be a part): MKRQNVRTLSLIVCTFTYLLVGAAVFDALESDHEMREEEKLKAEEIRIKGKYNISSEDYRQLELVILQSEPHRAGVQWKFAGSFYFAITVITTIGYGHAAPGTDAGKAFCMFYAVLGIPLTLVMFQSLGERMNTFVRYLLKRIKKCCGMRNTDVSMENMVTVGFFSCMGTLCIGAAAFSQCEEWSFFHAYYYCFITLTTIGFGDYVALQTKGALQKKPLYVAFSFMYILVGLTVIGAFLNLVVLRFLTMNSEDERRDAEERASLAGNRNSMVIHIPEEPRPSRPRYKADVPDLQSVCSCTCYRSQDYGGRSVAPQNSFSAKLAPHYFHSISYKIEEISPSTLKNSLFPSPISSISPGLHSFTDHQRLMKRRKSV
KCNQ1 act – potentiators or activators of human KCNQ1 potassium channel; B-score at 10 µM; hit rate 0.35% among 310,000; CHO-K1 KCNQ1, thallium flux FluxOR fluorescence; hits give high values;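 active means fluorescence ratio B-score, a plate-corrected score, at least three library SD, with initial intensity B-score within 5 SD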
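Schedule – 37 °C overnight plating, 90-min dark dye load, 20-min compound pretreatment · System – stable KCNQ1 CHO-K1 line · Probe or stimulus – thallium- and potassium-containing depolarizing buffer · Measured by – kinetic FluxOR fluorescence, 10 s baseline plus 110 s post-stimulus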
KCNK3 inh – human KCNK3 channel inhibition, primary screen | AID 602410 | hit rate 0.84% among 340,000 | B-score at 10 µM | CHO-KCNK3 thallium flux, FluxOR fluorescence; hits give low values;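 active means B-score under library mean minus 4 SD, starting fluorescence ratio at most library mean plus 5 SD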;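 further: more negative B-score means stronger inhibition of thallium flux through KCNK3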
Target sequence (O14649 whole entry, looked up): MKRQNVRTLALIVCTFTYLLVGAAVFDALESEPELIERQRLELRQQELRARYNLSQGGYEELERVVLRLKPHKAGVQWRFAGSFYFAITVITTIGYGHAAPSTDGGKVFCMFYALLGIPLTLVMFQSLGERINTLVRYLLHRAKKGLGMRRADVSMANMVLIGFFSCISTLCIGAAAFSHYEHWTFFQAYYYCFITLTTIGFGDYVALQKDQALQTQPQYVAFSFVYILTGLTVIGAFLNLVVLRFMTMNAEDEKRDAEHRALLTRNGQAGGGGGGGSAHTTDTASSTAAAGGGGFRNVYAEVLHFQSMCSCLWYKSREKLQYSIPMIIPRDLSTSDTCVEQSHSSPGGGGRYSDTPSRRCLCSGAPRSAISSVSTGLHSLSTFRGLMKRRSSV
hERG protect – hERG (human) protection from proarrhythmic block; hit rate 0.51% among 310,000; activation (rescue from dofetilide block), less the hit threshold, % at 10 µM; CHO-hERG, FluxOR thallium flux, dofetilide IC70 present; Q12809;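 active means activation above the mean of controls blocked by dofetilide plus 5 SD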;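 further: thallium influx through hERG after potassium depolarization seen as dye fluorescence rise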
KCNQ1 block – human KCNQ1 channel inhibition | CHO-K1 KCNQ1, FluxOR thallium flux fluorescence; hits give high values | B-score at 10 µM | hit rate 1.3% among 310,000;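 active means compounds whose thallium flux B-score, printed positive for inhibition, exceeds three library SD while starting fluorescence stays within three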;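 further: channel opened by potassium depolarization with thallium stimulus after 20 min compound exposure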
KCNQ1 inh valid – human KCNQ1 channel inhibition, validation assay | shares compounds with KCNQ1 block | KCNQ1 cell line, FluxOR thallium flux fluorescence | inhibition, % at 10 µM | hit rate 93% among 1,600;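 active means primary screen active, with duplicate mean exceeding buffer control mean plus 3 SD of buffer wells, cut at about 28% in these data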
CHO KCNQ1 ctr – counter-screen for KCNQ1 inhibitors: effect in parental CHO cells; shares compounds with KCNQ1 block; parental CHO-K1, FluxOR thallium flux fluorescence ratio; hits give low values; zero means no signal rise above baseline; fluorescence ratio (Tl flux) at 10 µM; hit rate 21% among 1,600; AID 588366;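 active means mean of duplicate thallium-flux fluorescence ratios in parental host cells more than 5 SD below the buffer control mean, cut at about 0.38 in these data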;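 further: ratio is peak minus minimum fluorescence divided by baseline fluorescence; actives read low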
KCNQ1 ephys val – human KCNQ1 inhibition validated by electrophysiology; KCNQ1-CHO cells, automated patch clamp current; shares compounds with KCNQ1 block; hit rate 20% among 490; calls only at 10 µM;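 active means KCNQ1 current drop exceeding 3 SD of negative control wells, seen in both duplicate runs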;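 further: steady state current during a 2 s step from -80 to +40 mV; negative values mean current inhibition and positive values mean potentiation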
KCNQ2 inh – KCNQ1 inhibitor that also blocks rat KCNQ2 channel; inhibition, % at 10 µM; KCNQ2 cells, FluxOR thallium flux fluorescence; AID 651746; hit rate 71% among 1,600; shares compounds with KCNQ1 block;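 active means mean percent inhibition of the KCNQ2 thallium signal more than 5 SD above the buffer-only control wells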;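 further: KCNQ2 expressed in CHO cells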
KCNQ1-KCNE1 inh – human KCNQ1/KCNE1 inhibition in KCNQ1 specificity screen. shares compounds with KCNQ1 block. KCNQ1/KCNE1 cells, FluxOR thallium flux fluorescence. inhibition, % at 10 µM. hit rate 77% among 1,600. AID 652147;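 active means mean percent inhibition of duplicate wells above the buffer-only control mean plus 3 SD of those controls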
Each line names hits and unclear results; the compound was inactive in the other large screens (follow-up assays come after a bar, where shown). Rows were chosen to be rich in hits. Some 3.1% of all compounds tested hit in one or more screens of this group.

Cc1sc2c(c1C)CN(CCN1CCOCC1)CN2C(=O)c1ccccc1	KCNQ1 block 6 | KCNQ1 inh valid inactive | CHO KCNQ1 ctr inactive | KCNQ2 inh inactive | KCNQ1-KCNE1 inh 37%
COc1ccc(-c2nc3ccccc3nc2-c2ccc(OC)cc2)cc1	KCNQ1 block 10 | KCNQ1 inh valid 88.5 | CHO KCNQ1 ctr 0.338 | KCNQ2 inh 96.0% | KCNQ1-KCNE1 inh 115.0%
O=C(O)c1c(C(=O)N2N=C3/C(=C/c4ccccc4)CCCC3C2c2ccccc2)cccc1[N+](=O)[O-] (configuration not stated)	none
COc1ccc(-c2cc(=O)oc3c(O)c(O)ccc23)cc1	none
CCCOc1ccc(/C=C2/C(=O)ON=C2C)cc1OCC	none
CCOC(=O)Cc1csc2nc(-c3ccccc3)nn12	none
CC(=O)c1cn(CCOc2cc(C)ccc2C)c2ccccc12	none
Cn1c(=O)c2[nH]c(-c3ccccc3Cl)c(O)c2n(C)c1=O	KCNQ1 block 6 | KCNQ1 inh valid 82 | CHO KCNQ1 ctr inactive | KCNQ2 inh inactive | KCNQ1-KCNE1 inh 98%
O=C1/C(=C\c2cc([N+](=O)[O-])ccc2O)SC(=S)N1Cc1ccc(Cl)cc1	KCNQ1 block 17 | KCNQ1 inh valid 165 | CHO KCNQ1 ctr 0.22 | KCNQ2 inh inactive | KCNQ1-KCNE1 inh inactive
Oc1c(C=Nc2cccc3cccnc23)sc2ccccc12	KCNK9 block -8.1, KCNQ1 block 10 (no result: KCNK3 inh) | KCNQ1 inh valid 88 | CHO KCNQ1 ctr 0.36 | KCNQ2 inh inactive | KCNQ1-KCNE1 inh 134%
N#Cc1ccccc1NS(=O)(=O)c1cc2c3c(c1)CCN3C(=O)CC2	none
CC(OC(=O)c1nn(C)c(=O)c2ccccc12)C(=O)Nc1ccc(S(N)(=O)=O)cc1 (configuration not stated)	none
OCC[C@@H]1C[C@H](O)[C@@H](O)[C@]2(CCc3ccccc3CO2)O1	none
COc1cccc(COc2ccccc2C2Nc3ccc(Br)cc3C(=O)N2NC(=O)c2ccncc2)c1 (configuration not stated)	none
O=C(CCS(=O)(=O)c1ccccc1)Nc1nc2c(s1)COc1ccccc1-2	KCNQ1 block 6 | KCNQ1 inh valid 54 | CHO KCNQ1 ctr inactive | KCNQ2 inh 59% | KCNQ1-KCNE1 inh 54%
COc1cccc2sc(Nc3nc(-c4ccncc4)cs3)nc12	none
Cc1ccc(OCC(=O)NNC(=S)NC(=O)C2CC2)c(C)c1	none
Cc1ccc(/C=N/n2c(-c3cccs3)n[nH]c2=S)cc1	none
O=S(=O)(c1ccccc1)N1N=C(c2cccs2)CC1c1ccc(F)cc1 (configuration not stated)	none
COc1ccc(S(=O)Cc2ccc(C(=O)NCc3cccc(OC)c3)o2)cc1 (configuration not stated)	none
COc1cc(N)c2ncsc2c1	none (no result: KCNK9 block, KCNQ1 act, hERG protect, KCNQ1 block)
Cc1nn(CC(=O)Nc2ccc(Cl)cc2)c(=O)c2cc(-c3ccccc3)nn12	none
C=CCn1c(C)csc1=Nc1ccc(C(=O)O)cc1	none
Cc1ccc(S(=O)(=O)NC(=O)c2cc(C)n(-c3ccc(N(C)C)cc3)c2C)cc1	KCNQ1 block 6 | KCNQ1 inh valid 30 | CHO KCNQ1 ctr inactive | KCNQ2 inh inactive | KCNQ1-KCNE1 inh inactive
CCn1nccc1C(=O)Nc1cc(Cl)cc(Cl)c1	KCNK9 block -6.7, KCNQ1 block 6 | KCNQ1 inh valid 31 | CHO KCNQ1 ctr inactive | KCNQ2 inh inactive | KCNQ1-KCNE1 inh inactive
CCN1CCN(CCNC(=O)c2ccc3nc(-c4cccc(C)c4)c(-c4cccc(C)c4)nc3c2)CC1	KCNQ1 block 8 | KCNQ1 inh valid 76.0 | CHO KCNQ1 ctr 0.315 | KCNQ2 inh 91.3% | KCNQ1-KCNE1 inh 162.5%
Cc1cc(C)c(O)c(-c2cc(C(=O)Nc3ccc(S(=O)(=O)N4CCOCC4)cc3)[nH]n2)c1	KCNQ1 block 6 | KCNQ1 inh valid 133 | CHO KCNQ1 ctr 0.37 | KCNQ2 inh 94% | KCNQ1-KCNE1 inh active
S=C(NCCc1cccc(Cl)c1)NC1CCCCC1	KCNQ1 block 8 | KCNQ1 inh valid 64 | CHO KCNQ1 ctr inactive | KCNQ2 inh 74% | KCNQ1-KCNE1 inh 56%
O=C(CCc1ccccc1)Nc1cc(Cl)ccc1O	KCNQ1 block 9 | KCNQ1 inh valid 63.0 | CHO KCNQ1 ctr inactive | KCNQ2 inh inactive | KCNQ1-KCNE1 inh 89.5%
O=C(Cc1ccc(Cl)cc1)NC1CCCCCC1	none
CC(C)Oc1ccc(-c2nc(NCC3CCCO3)c3ccccc3n2)cc1 (configuration not stated)	KCNQ1 block 8 | KCNQ1 inh valid 98 | CHO KCNQ1 ctr inactive | KCNQ1 ephys val inactive | KCNQ2 inh 108% | KCNQ1-KCNE1 inh 120%
CSc1ccc(OC2CCCCC2NS(=O)(=O)c2ccc(Cl)cc2)cc1 (configuration not stated)	KCNQ1 block 6 | KCNQ1 inh valid 120 | CHO KCNQ1 ctr inactive | KCNQ1 ephys val inactive | KCNQ2 inh 115% | KCNQ1-KCNE1 inh 142%
CCN(C(=O)c1ccco1)c1nc(CC(=O)Nc2ccc(Cl)cc2)cs1	none
Cc1ncc([N+](=O)[O-])n1S(=O)(=O)c1cc(Cl)ccc1Cl	none
CNc1ccc2c3c(cccc13)C(=O)N(C)C2=O	KCNQ1 block 32 | KCNQ1 inh valid active | CHO KCNQ1 ctr 0.003 | KCNQ2 inh inactive | KCNQ1-KCNE1 inh inactive
COCCNC(=O)C(c1ccc(Cl)cc1)N(CCOC)C(=O)CCC(=O)Nc1nccs1 (configuration not stated)	none
CNC(=S)N1CCn2cccc2C1c1cc(OC)c(OC)c(OC)c1 (configuration not stated)	none
O=C(Nc1ccc(OC(F)(F)F)cc1)Nc1cccnc1	KCNQ1 block 6 | KCNQ1 inh valid 40 | CHO KCNQ1 ctr inactive | KCNQ2 inh inactive | KCNQ1-KCNE1 inh inactive
Cc1nc(-c2ccc(S(=O)(=O)Oc3ccc(Cl)cc3Cl)s2)cs1	KCNQ1 block 10 | KCNQ1 inh valid 126 | CHO KCNQ1 ctr inactive | KCNQ1 ephys val inactive | KCNQ2 inh 121% | KCNQ1-KCNE1 inh active
COc1ccc(C(=O)C2CCCN(Cc3cccn3-c3ccc(Cl)cn3)C2)c(OC)c1 (configuration not stated)	KCNQ1 block 11 | KCNQ1 inh valid 82 | CHO KCNQ1 ctr inactive | KCNQ2 inh 85% | KCNQ1-KCNE1 inh inactive
